Measured values taken from ChEMBL document CHEMBL1121975, “Effect of N,N'-diethyl-1,2-bis(2,6-dichloro-4-hydroxyphenyl)ethylenediamines on the 7,12-dimethylbenz[a]anthracene-induced mammary carcinoma of the rat” (1982).

What was measured:
[1] = organism: Rattus norvegicus; test: (§1) Unchanged total tumor area (51-150%) in DMBA-induced mammary carcinoma in rats; assay type: functional
Procedure, shortened: (§2)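 Sprague-Dawley rats bearing DMBA-induced mammary tumours, randomized in groups of 10 between days 35 and 70 after induction. Dosing was sc in olive oil at 2 or 6 mg/kg: a single dose daily Monday–Thursday and a double dose Friday, for 4 weeks. Tumour number was taken at test start. Complete remission = not palpable; partial = ≤50% of initial size; static = 51-150% of initial size.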

[2] = organism: Rattus norvegicus; test: (§3) Increased total tumor area (>150%) in DMBA-induced mammary carcinoma in rats; assay type: functional; procedure, shortened: as §2
[3] = system: Rattus norvegicus; test: Complete remission of DMBA-induced mammary carcinoma in rats at 2 mg/kg dose; assay type: functional; procedure, shortened: as §2
[4] = system: Rattus norvegicus; test: Tumour number in DMBA-induced mammary carcinoma in rats at 6 mg/kg dose; assay type: functional; procedure, shortened: as §2
[5] = organism: Rattus norvegicus; test: as §1; assay type: functional; procedure, shortened: as §2; remark: listed apart in the source
[6] = system: Rattus norvegicus; test: Complete remission of DMBA-induced mammary carcinoma in rats at 6 mg/kg dose; assay type: functional; procedure, shortened: as §2
[7] = system: Rattus norvegicus; test: Tumour number in DMBA-induced mammary carcinoma in rats at 2 mg/kg dose; assay type: functional; procedure, shortened: as §2
[8] = system: Rattus norvegicus; test: Change in body weight in rats after 7 days at 2 mg/kg dose; assay type: functional
[9] = system: Rattus norvegicus; test: Change in body weight in rats after 7 days at 6 mg/kg dose; assay type: functional
[10] = organism: Rattus norvegicus; test: as §3; assay type: functional; procedure, shortened: as §2; remark: listed apart in the source
[11] = system: Rattus norvegicus; test: Progression of DMBA-induced mammary carcinoma in rats at 6 mg/kg dose; assay type: functional; procedure, shortened: as §2
[12] = system: Rattus norvegicus; test: Progression of DMBA-induced mammary carcinoma in rats at 2 mg/kg dose; assay type: functional; procedure, shortened: as §2
[13] = organism: Rattus norvegicus; test: (§4) Partial remission of DMBA-induced mammary carcinoma in rats; assay type: functional; procedure, shortened: as §2
[14] = organism: Rattus norvegicus; test: as §4; assay type: functional; procedure, shortened: as §2; remark: listed apart in the source
[15] = target: Estrogen receptor (Bos taurus) (UniProt Q9XSB5+P49884); test: Displacement of [3H]- estradiol from calf uterine estrogen receptor; assay type: protein assay
Procedure, shortened: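 Competitive binding with calf uterine cytosol as the estrogen receptor source, [3H]estradiol as tracer, and dextran-charcoal separation. RBA = (molar concentration of E2 / molar concentration of inhibitor needed to reduce bound [3H]E2 by 50%) × 100, with 17β-estradiol = 100.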

[16] = organism: Rattus norvegicus; test: as §3; assay type: functional; procedure, shortened: as §2; remark: listed apart in the source

Question: Which results are given for CCNC(c1c(Cl)cc(O)cc1Cl)C(NCC)c1c(Cl)cc(O)cc1Cl (racemic) [listing 1 of 2 here]?
Answer: Static tumors [1]: 23%; Progressed tumors [2]: 16%; Complete remission [3]: 14%; No. of tumors [4]: 28; Static tumors [5]: 21%; Complete remission [6]: 35%; No. of tumors [7]: 34; Change of body weight [8]: 0%; Change of tumor area [8]: 282%; Change of body weight [9]: -2%; Change of tumor area [9]: -24%; Progressed tumors [10]: 54%; New tumors [11]: 15; New tumors [12]: 18; Partial remission [13]: 26%; Partial remission [14]: 11%

Question: CNC(c1c(Cl)cc(O)cc1Cl)C(NC)c1c(Cl)cc(O)cc1Cl (racemic) was tested. Which relative binding affinity (RBA) [15] did it give?
Answer: 1.3

Question: Which relative binding affinity (RBA) [15] does the source give for CCCNC(c1c(Cl)cc(O)cc1Cl)C(NCCC)c1c(Cl)cc(O)cc1Cl (stereo in doubt) here?
Answer: 8.2

Question: CCNC(c1c(Cl)cc(O)cc1Cl)C(NCC)c1c(Cl)cc(O)cc1Cl (stereo in doubt) [listing 1 of 2 here] was tested. Which relative binding affinity (RBA) [15] did it give?
Answer: 8.6

Question: For CNC(c1c(Cl)cc(O)cc1Cl)C(NC)c1c(Cl)cc(O)cc1Cl (stereo in doubt), which relative binding affinity (RBA) [15] is on record?
Answer: 2.3

Question: Which relative binding affinity (RBA) [15] does the source give for CCCNC(c1c(Cl)cc(O)cc1Cl)C(NCCC)c1c(Cl)cc(O)cc1Cl (racemic) here?
Answer: 1

Question: CCNC(c1c(Cl)cc(O)cc1Cl)C(NCC)c1c(Cl)cc(O)cc1Cl (stereo in doubt) [listing 2 of 2 here] was tested. Which Static tumors [1] did it give?
Answer: 16%

Question: What about the Progressed tumors [2] of the same compound?
Answer: 3%

Question: And the Complete remission [3]?
Answer: 50%

Question: And the No. of tumors [4]?
Answer: 26

Question: What about the Static tumors [5] of the same compound?
Answer: 10%

Question: And the Complete remission [6]?
Answer: 28%

Question: And the Progressed tumors [16]?
Answer: 26%

Question: And the No. of tumors [7]?
Answer: 35

Question: And the “Change of body weight” value [8]?
Answer: -6%

Question: What about the “Change of tumor area” value [8] of the same compound?
Answer: 29%

Question: And the “Change of body weight” value [9]?
Answer: -4%

Question: What about the “Change of tumor area” value [9] of the same compound?
Answer: -74%

Question: And the New tumors [11]?
Answer: 6

Question: What about the New tumors [12] of the same compound?
Answer: 7

Question: What about the Partial remission [13] of the same compound?
Answer: 53%

Question: And the Partial remission [14]?
Answer: 14%

Question: How did the relative binding affinity (RBA) [15] turn out when CCNC(c1c(Cl)cc(O)cc1Cl)C(NCC)c1c(Cl)cc(O)cc1Cl (racemic) [listing 2 of 2 here] was run?
Answer: 2.1
